Reference: PubChem BioAssay AID1019 (Sanford-Burnham Center for Chemical Genomics, 2008)
In all, about 190,000 compounds went through this assay and fewer than 10 were called active.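 How the source made its calls: active means over 50% inhibition of intestinal alkaline phosphatase at 20 µM in the single-dose screen; inactive means the rest.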 The list is a sample of the results.

These compounds were tested on alkaline phosphatase, intestinal [Bos taurus] (assay: IAP enzyme activity blockers – biochemical, bovine IAP, CDP-star luminescence, selectivity assay for TNAP inhibitor project, primary screen (AID 1019)). Conditions: purified bovine IAP, 30 min, at 20 µM, hits give high values.
Summary of the method: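 System: purified bovine intestinal alkaline phosphatase (IAP) enzyme; Input: IAP diluted 1/65,000,000 in the well; Measured by: CDP-star luminescence signal; Compound dosing: 20 µM single dose; Incubation: 30 min reaction at room temperature.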

| Structure (SMILES) | inhibition |
| --- | --- |
| Cn1cccc1C(C#N)c1ccccc1C#N (stereo unspecified) | -10.8% (inactive) |
| Cc1ccc(NC(=S)N(Cc2ccco2)C(C)c2cccs2)cc1 (stereo unspecified) | 34.5% (inactive) |
| NC1=C([N+](=O)[O-])C(c2ccccc2)C2=C(CCCC2=O)O1 (stereo unspecified) | 3.7% (inactive) |
| COc1ccccc1Oc1ccc(N/C=C2/CCCC2=O)cc1 | 20.1% (inactive) |
| CC(=O)Nc1nc(N(C)C)nc(N(C)C)n1 | 4.4% (inactive) |
| CC(=O)c1ccc(N=C2SCCCN2C(=O)C2CCCCC2)cc1 | 24.2% (inactive) |
| COc1ccccc1N1CCN(CC(=O)NCCc2ccc(S(N)(=O)=O)cc2)CC1 | -0.9% (inactive) |
| Oc1ccc(/C=N/Nc2ccc(C(F)(F)F)cn2)cc1O | -26.9% (inactive) |
| COc1ccc(OC)c(C2C3=C(N=c4s/c(=C\c5cccc(O)c5)c(=O)n42)c2ccccc2CC3)c1 (stereo unspecified) | 0.5% (inactive) |
| COc1ccc(NC(=O)C(C)SCc2ccccc2)cc1 (stereo unspecified) | -24.1% (inactive) |
| CN(c1ccccc1)S(=O)(=O)c1ccc(Cl)c(C(=O)OCC(=O)N2CCOCC2)c1 | 0.4% (inactive) |
| CC(NCc1nc2ccccc2n1C)C12CC3CC(CC(C3)C1)C2 (stereo unspecified) | 1% (inactive) |
| CCN(CC)S(=O)(=O)c1cc([N+](=O)[O-])ccc1N=Nc1c(O)n(C)c2ccccc12 | -5.1% (inactive) |
| Cc1cccc(CN2CCN(Cc3cnn(-c4ccccc4F)c3)CC2CCO)n1 (stereo unspecified) | -15.4% (inactive) |
| O=[N+]([O-])c1ccccc1N/N=C1\CCc2ccccc21 | 14.9% (inactive) |
| CCc1ccc(C(=O)OCC(=O)Nc2cccc(S(=O)(=O)NC3=NCCCCC3)c2)cc1 | 7.2% (inactive) |
| O=C(COC(=O)c1cc(-c2cccs2)nn1-c1ccccc1)Nc1cc([N+](=O)[O-])ccc1Cl | -4.8% (inactive) |
| Cc1ccc(C2=NN(C(=O)COc3ncnc4ccccc34)C(c3ccco3)C2)cc1 (stereo unspecified) | -8.2% (inactive) |
| COC(=O)c1cc(NC(=O)c2cccnc2)ccc1N1CCOCC1 | 0.2% (inactive) |
| COc1ccc(S(=O)(=O)NC(C)C)cc1C(=O)NC1CCCCC1 | 7.7% (inactive) |
| COc1ccccc1NC(=O)C[n+]1ccccc1 | 5.8% (inactive) |

| Structure (SMILES) | inhibition |
| --- | --- |
| Cc1cc(/C=C2/SC(=O)N(CC(=O)N3CCCC3)C2=O)ccc1N1CCOCC1 | 2.3% (inactive) |
| COc1ccc(CCNC(=O)Cn2c(=O)n(CC3CCCO3)c(=O)c3ccccc32)cc1OC (stereo unspecified) | -3.9% (inactive) |
| N#C/C(=C\C1=C(N2CCOCC2)C(=C\c2ccccc2)/CC1)C(=O)Nc1ccccc1F | 5.9% (inactive) |
| CC1CN/C(=C\C(=O)c2ccc(Br)cc2)C(=O)N1 (stereo unspecified) | 12.9% (inactive) |
| COc1ccc(/C=C(\C#N)C(=O)ONC2=NCCCCC2)cc1 | -2% (inactive) |
| Cc1ncoc1C(=O)N1CCCC(C(=O)c2ccc3c4c(cccc24)CC3)C1 (stereo unspecified) | 8.3% (inactive) |
| COC(=O)c1nc(NC(=O)c2ccc(F)cc2)n[nH]1 | 8.8% (inactive) |
| CC1(C)CC(=O)c2cnc3nc4ccccc4n3c2C1 | 7.1% (inactive) |
| CCOc1c(CNCc2ccc(C(=O)O)cc2)cccc1OC | -5.7% (inactive) |
| Cc1cc(C(C)(C)C)cc(S(=O)(=O)Nc2ccc(C(=O)O)cc2)c1C | -15.7% (inactive) |
| Cc1c(NC(=O)CSc2nnnn2-c2ccc(C(=O)O)cc2)c(=O)n(-c2ccccc2)n1C | 6% (inactive) |
| CC(C)(C)c1cnnn1-c1ccc([N+](=O)[O-])cc1 | 3.1% (inactive) |
| CCCCCCCCCOC1OC(CO)C(O)C(O)C1NC(C)=O (stereo unspecified) | -0.5% (inactive) |
| COc1ccc(CCNC(=O)CN(c2ccccc2)S(C)(=O)=O)cc1 | -4% (inactive) |
| CCCc1nc2c([nH]1)C(c1cccnc1)C(C#N)=C(N)O2 (stereo unspecified) | 8.5% (inactive) |
| CC(OC(=O)CCc1nc(=O)c2ccccc2n1C)C(=O)NCc1ccc2c(c1)OCO2 (stereo unspecified) | -9.4% (inactive) |
| O=c1[nH]c(=S)[nH]c2[nH]c(=S)[nH]c12 | 18.7% (inactive) |
| CC(C)N(Cc1nc(-c2ccc3c(c2)OCO3)no1)CC1CCC(=O)N1 (stereo unspecified) | 2.1% (inactive) |
| O=C(NC1CC1)c1ccc(-c2ccccc2)cc1 | -4.4% (inactive) |
| O=C(O)CSCC(=O)Nc1ccc(C(F)(F)F)cc1 | 3.8% (inactive) |
| COc1cc(OC)cc(C(=O)NCC(=O)OCc2csc(-c3ccccc3)n2)c1 | 1.4% (inactive) |

| Structure (SMILES) | inhibition |
| --- | --- |
| CNc1nccc(-c2ccc(Cl)cc2)c1C#N | -1.9% (inactive) |
| O=C(c1ccc(C(F)(F)F)cc1)C1CCCN(C(=O)c2csnn2)C1 (stereo unspecified) | 9.5% (inactive) |
| CN1C(=O)/C(=C/c2ccco2)SC1=Nc1cccc(C(=O)O)c1 | -5.3% (inactive) |
| COC(=O)CCC(=O)N1CCCC(CO)(Cc2ccccc2)C1 (stereo unspecified) | 6.2% (inactive) |
| CCN(CC)CCN(C(=O)c1cccc([N+](=O)[O-])c1)c1nc2ccc(OC)cc2s1 | 4.9% (inactive) |
| O=C(Nc1ccc([N+](=O)[O-])cc1)C1(c2ccccc2)CCOCC1 | 9.9% (inactive) |
| Cc1noc(C)c1COc1cccc(C(=O)Nc2cccnc2)c1 | -7.5% (inactive) |
| CC(C)CCNC(=O)c1cccnc1Sc1ccccc1 | -6.1% (inactive) |
| Brc1ccc(C2CC(c3ccccc3)=Nc3ccccc3N2)cc1 (stereo unspecified) | 7.5% (inactive) |
| Cc1ccc(C)c(Cn2nnc3c(=O)[nH]c(C(=O)Nc4ccc(F)cc4)nc32)c1 | 2.7% (inactive) |
| COc1ccccc1CN(C)C(=O)C1(c2ccc(Cl)cc2)CC1 | 11.2% (inactive) |
| COCCNC(=S)Nc1cc(S(=O)(=O)N2CCOCC2)ccc1N1CCCCC1 | -0.2% (inactive) |
| COc1ccc(S(=O)(=O)N2CCN(C(=O)c3cc(C)oc3C)CC2)cc1 | 4.3% (inactive) |
| Cc1ccc(NC(=O)c2oc3ccccc3c2C)c([N+](=O)[O-])c1 | 21.2% (inactive) |
| Clc1ccc(-c2cc(C3CCNCC3)[nH]n2)c(Cl)c1 | 1% (inactive) |
| COc1cccc(NC(=O)C(Sc2nnnn2C)c2ccccc2)c1 (stereo unspecified) | -2.3% (inactive) |
| CCC1SC(CC)C(=O)N(CC(=O)NC2CCCCC2)C1=O (stereo unspecified) | 11.7% (inactive) |
| O=C(CCc1[nH]c2ccccc2c1Sc1ccccc1)N(CCO)CCO | 14.8% (inactive) |
| Cc1ccc(S(=O)(=O)N(Cc2ccc(Cl)cc2)c2ccccc2C(=O)NCc2cccnc2)cc1 | 15.3% (inactive) |
